# Assay outcomes as filed in PubChem.
# Hsp70 activator: transcriptional activators of Hsp70 | HeLa Hsp70 promoter luciferase reporter, luminescence; scaled: vehicle 0, proteasome-inhibitor control 100% | activation, % at 10 µM | 200,000 tested, 0.04% active | AID 1203;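 active = activation above the mean across all tested compounds plus 3 SD, cutoff set per campaign, cut at about 5.5% in these data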;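 note: 100% = MG132 at 30 µM as the positive control and 0% = DMSO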
# NPY Y1 blocker: NPY-Y1 (human) receptor antagonism. P25929. HEK293-CNG Y1 cells, membrane potential fluorescence; NPY at EC95, then isoproterenol. inhibition, % at 3.6 µM. 200,000 tested, 1% active;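 active = inhibition above the campaign mean inhibition of all tested compounds plus 3 SD, cut at about 20% in these data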;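 note: 0% = DMSO wells given NPY plus isoproterenol and 100% = isoproterenol alone without NPY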
# Target sequence (P25929 whole entry, looked up): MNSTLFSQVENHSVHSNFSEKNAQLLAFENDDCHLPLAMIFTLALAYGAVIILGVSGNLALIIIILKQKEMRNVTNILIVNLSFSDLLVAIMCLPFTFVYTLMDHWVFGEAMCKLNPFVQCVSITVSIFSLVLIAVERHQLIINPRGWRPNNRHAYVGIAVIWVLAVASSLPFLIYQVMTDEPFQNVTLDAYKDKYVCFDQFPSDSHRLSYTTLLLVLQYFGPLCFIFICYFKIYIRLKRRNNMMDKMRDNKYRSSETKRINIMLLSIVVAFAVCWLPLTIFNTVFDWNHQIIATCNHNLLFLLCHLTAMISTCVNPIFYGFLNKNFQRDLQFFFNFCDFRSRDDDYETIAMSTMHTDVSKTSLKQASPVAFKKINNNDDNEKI
#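 Test system: HEK293 cells co-expressing NPY Y1 receptor and cyclic-nucleotide gated channel; Also added: NPY (25 nM), isoproterenol (1 µM), Ro 20-1724 (25 µM); Compound dosing: one concentration, 3.6 µM, in 0.4% DMSO; Timing: dye 3 h, compound 60 min room temperature, stimulation 45 min; Technique: Membrane-potential fluorescent dye readout.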
# Wee1 degr inh: blocks degradation of human Wee1 kinase | 220,000 tested, 1.2% active | HeLa Luc-Wee1K328M stability, luciferase luminescence; 100% = proteasome inhibitor MG132 effect | reporter increase, % at 5 µM | P30291 | AID 1321;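 active = activation above the mean of all tested compounds plus 3 SD, set per screening run, cut at about 8.8% in these data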;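 note: cells exposed to compound for 20 h before luminescence read; 0% = DMSO alone and 100% = MG132 at 30 µM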
# NPY-Y2 antag: antagonists of human neuropeptide Y receptor Y2. inhibition, % at 2.7 µM. 140,000 tested, 0.99% active. NPY-Y2 expressing cells, antagonist mode. AID 793. P49146; in the data active = inhibition above about 17%;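 note: 0% = vehicle with agonist challenge and 100% = reference antagonist with challenge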
# NPY1 pot ag: human NPY-Y1 potentiation or agonism, primary screen. P25929. NPY-Y1 expressing cells, potentiator/agonist activation. activation, % at 3.6 µM. 220,000 tested, 0.37% active. AID 1304; in the data active = activation above about 33%, passing the limit was not always enough;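 note: cells stimulated with NPY at EC10 then isoproterenol at EC100; 0% = low agonist plus stimulus and 100% = saturating agonist plus stimulus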
# NPY-Y2 PAM-ag: potentiators or agonists of human neuropeptide Y receptor Y2. 220,000 tested, 0.45% active. cells expressing NPY-Y2, potentiator/agonist read-out. AID 1359. P49146. activation, % at 3.6 µM; in the data active = activation above about 27%;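 note: cells stimulated with NPY near EC25 plus isoproterenol at EC100; 0% = vehicle plus submaximal agonist and 100% = vehicle plus saturating agonist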
# NPY1 antag ctr: human NPY-Y1 antagonism in NPY-Y2 counter-screen; shares compounds with NPY-Y2 antag; cell-based NPY-Y1 antagonism counterscreen; inhibition, % at 3.6 µM; 710 tested, 19% active; in the data active = inhibition above about 20%;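 note: cells challenged with NPY then isoproterenol with cAMP sensed through a CNG channel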
# NPY2 antag conf: human NPY-Y2 antagonism, confirmation; shares compounds with NPY-Y2 antag; HEK293 NPY-Y2 CNG channel, membrane potential fluorescence; inhibition, % at 2.8 µM; 710 tested, 32% active; AID 1257;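 active = mean inhibition of triplicate wells above the hit cutoff set in the primary screen, cut at about 17% in these data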;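 note: 0% = DMSO with NPY challenge and 100% = BIIE0246 high control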
# * = called active by the depositor; . = no result given. Most compounds without a hit are left out; they make up all but 3% or so of the library.
SMILES,Hsp70 activator,NPY Y1 blocker,Wee1 degr inh,NPY-Y2 antag,NPY1 pot ag,NPY-Y2 PAM-ag,NPY1 antag ctr,NPY2 antag conf
O=C(CSc1nc(O)cc(=O)[nH]1)Nc1ccc2c(c1)CCC2,-0.5,-3.7,6.7,0.7,13.9,17.1,.,.
Cc1ccc(C(C(=O)NC2CCCC2)N(Cc2ccc3c(c2)OCO3)C(=O)c2snc(C(N)=O)c2N)cc1 (stereo not given),.,.,-0.7,.,-6.7,6.4,.,.
CC/C(Cc1ccccc1)=N/NC(=O)c1cccc(Br)c1,-0.3,3.3,-1.1,2.1,-2.3,-8.7,.,.
Cc1cccc(Cn2c(=O)n(CCCC(=O)NCc3ccco3)c(=O)c3ccccc32)c1,-0.6,-0.9,-1.0,9.4,-18.5,3.5,.,.
CC12CCC(=O)N1C(C(=O)OCC(=O)Nc1sccc1C#N)CS2 (stereo not given),0.3,2.4,-2.0,0.1,10.9,3.9,.,.
CC(C)CCN1CCN(Cc2ccc(N3CCNC3=O)cc2)CC1CCO (stereo not given),0.1,4.0,1.8,.,-3.8,-6.8,.,.
Clc1ccccc1-c1nc2ccccc2c2nc3ccccc3n12,-0.4,-0.1,-1.0,18.3*,-8.7,-3.6,16.6,12.9
COc1cc(/C=C/C(=O)OCC(=O)NC2CCS(=O)(=O)C2)ccc1O (stereo not given),-0.3,-1.3,-4.0,-1.0,0.4,-1.1,.,.
c1ccc(N2CCN(c3nc(NCc4ccco4)c4ccccc4n3)CC2)cc1,-0.4,11.7,0.9,19.4*,-7.3,31.8*,9.2,7.0
CCC(C)N(C(=O)COC(=O)/C=C/c1ccc(O)c(OC)c1)C1CCS(=O)(=O)C1 (stereo not given),-0.4,4.0,0.6,18.3*,9.0,-1.3,0.7,0.4
Cc1ccc(C(=O)NC2c3ccccc3-c3ccccc32)cc1,0.0,16.4,-2.2,19.1*,5.0,-6.6,11.6,10.8
CCCCc1cc(O)c(CCCC)c(O)c1,0.1,-6.4,3.5,20.6*,19.4,14.4,-1.1,-3.6
COc1ccccc1N1CCN(C(=O)CN(C2CCCCC2)S(C)(=O)=O)CC1,0.0,-1.2,2.3,.,3.1,0.6,.,.
CCc1nc(SCc2cc(Cl)ccc2OC)n[nH]1,-0.4,0.9,-3.3,0.3,-12.8,-7.1,.,.
CCOc1ccc2[nH]c(=O)c(C(c3nnnn3Cc3ccco3)N3CCCC(C)C3)cc2c1 (stereo not given),-0.3,12.0,-1.9,17.7*,-14.9,8.1,4.8,3.9
Cc1cc(C(=O)NCCc2ccccc2)c2cc(F)ccc2n1,0.2,0.8,0.5,.,-2.6,-4.9,.,.
CC(C)c1ccccc1NC(=O)COC(=O)c1c2c(nc3ccccc13)CCN(Cc1ccccc1)C2,-0.3,18.3,9.5*,18.7*,-18.0,-6.3,17.0,9.2
Cc1cc(N2CCN(c3ccccc3)CC2)n2c(n1)nc1ccccc12,-0.1,12.4,1.3,22.4*,-39.8,-27.6,3.3,4.6
N#Cc1nc(COc2cccc(Cl)c2)oc1N1CCN(c2ccccc2)CC1,0.0,7.9,1.0,25.1*,-20.0,-17.6,15.2,19.8*
Cc1cc(C)c2c(=O)[nH]c(SCC(=O)Nc3ccccc3)nc2n1,-0.1,-0.6,2.1,18.7*,-7.5,-7.5,1.4,5.0
CC1(c2cc([N+](=O)[O-])cc([N+](=O)[O-])c2)CC(C)(C)N(C(=O)c2ccccc2)c2ccccc21 (stereo not given),0.0,-3.1,0.0,-0.5,14.2,17.5,.,.
CCOc1ccc2nc(NC(=O)CS(=O)(=O)c3ccc(C)cc3)sc2c1,-0.3,8.5,1.4,24.6*,-17.4,-17.6,15.6,18.0*
COc1ccc(CNC(=O)C(C#N)c2nc3ccccc3nc2N2CCCC2)cc1 (stereo not given),-0.3,-4.6,0.0,1.7,-6.2,10.2,.,.
CCCCC(=O)N/N=C/c1ccc(N2CCOCC2)c([N+](=O)[O-])c1,-0.4,-0.3,-0.3,20.6*,-32.3,-5.9,8.0,17.4*
Cc1ccc(SC(C)C(=O)Nc2ccc(S(=O)(=O)N3CCOCC3)cc2)cc1 (stereo not given),-0.4,-3.1,-1.4,2.1,11.8,1.3,.,.
SMILES,Hsp70 activator,NPY Y1 blocker,Wee1 degr inh,NPY-Y2 antag,NPY1 pot ag,NPY-Y2 PAM-ag,NPY1 antag ctr,NPY2 antag conf
Cc1ccc(-c2nn3c(C)nnc3c3ccccc23)cc1S(=O)(=O)NCCO,-0.3,-7.1,-4.3,.,8.4,-11.4,.,.
Cc1ccc2cc(C#N)c(SCC(=O)NCC3CCCO3)nc2c1 (stereo not given),-0.2,1.2,-1.0,5.0,20.9,-12.0,.,.
COc1ccc(C(=O)CSc2n[nH]c(=O)[nH]c2=O)cc1,-0.4,-2.1,-1.7,.,-21.7,-13.5,.,.
CC(C)c1nnc(NC(=O)CSc2nnc(-c3ccco3)o2)s1,-0.3,-2.0,1.2,.,-2.1,4.6,.,.
COc1ccc(C(=O)Nc2ccc(-c3ccc(NC(=O)c4ccc(OC)cc4)c(OC)c3)cc2OC)cc1,-0.2,0.5,-1.8,-0.7,-22.7,-3.4,.,.
O=C1c2ccccc2NC(c2ccc(Cl)cc2Cl)N1Cc1ccccc1 (stereo not given),0.1,14.0,2.4,27.7*,-11.8,-15.8,6.3,11.1
CCOc1ccc(-n2c(-c3ccccc3)nnc2-c2ccccc2)cc1,-0.4,9.7,1.0,20.6*,-32.0,-23.6,6.8,15.4
C=CCOc1ccc2ccccc2c1/C=N/O,0.8,17.3,-0.7,20.0*,-29.4,-7.3,6.7,6.8
COc1ccc(C2Nc3ccccc3C(=O)N2Cc2ccco2)cc1COc1ccccc1F (stereo not given),-0.1,18.6,-2.3,25.0*,-11.9,-13.4,6.3,11.1
COCCn1c(-c2ccc(Cl)cc2)cnc1SCC(=O)NCc1cccs1,0.0,5.5,-1.7,18.4*,-5.8,-17.7,13.9,9.8
c1coc(CNc2nc(N3CCCCC3)nc3ccccc23)c1,-0.2,19.4,-1.0,26.4*,-22.7,-8.1,18.1,15.5
CCCCOc1ccc(CCC(=O)N/N=C/c2ccco2)cc1,.,.,3.0,.,-0.8,-9.6,.,.
Cc1ccc(OCCNC(=O)/C=C/c2ccc([N+](=O)[O-])cc2)cc1C,-0.4,16.9,-2.9,17.9*,-28.3,-7.5,10.7,15.2
O=C(NC1CCS(=O)(=O)C1)c1cc(-c2ccccc2)nc2ccccc12 (stereo not given),-0.3,6.0,-0.5,.,-5.6,2.5,.,.
O=C(CSc1nnc(-c2cccnc2)s1)Nc1ccc(C(=O)O)cc1,-0.4,-0.8,2.9,4.1,5.7,-0.5,.,.
CC(C)C(=O)NC(NC(=S)Nc1cccc2cccnc12)C(Cl)(Cl)Cl (stereo not given),-0.4,-1.6,0.7,2.4,11.9,9.0,.,.
CN(C)Cc1ccccc1Sc1cccc2ccccc12,-0.5,17.7,3.5,22.4*,-62.1,-13.7,14.8,21.0*
C=CCOc1ccn(C)c(=O)n1,.,.,4.7,.,0.3,-0.1,.,.
